Results published in ChEMBL document CHEMBL4376860, “Discovery of Novel Dual Poly(ADP-ribose)polymerase and Phosphoinositide 3-Kinase Inhibitors as a Promising Strategy for Cancer Therapy” (J Med Chem, 2020).
The source made the active and inactive calls. The rule behind the calls is not given here.

Legend:
[1] = biological target: Phosphatidylinositol 4,5-bisphosphate 3-kinase catalytic subunit delta isoform (Homo sapiens, UniProt O00329); test: Inhibition of PI3Kdelta (unknown origin) using PIP2 as substrate measured after 2 hrs by ADP-glo plus luminescence assay
Chain of Phosphatidylinositol 4,5-bisphosphate 3-kinase catalytic subunit delta isoform (O00329 whole entry, canonical isoform): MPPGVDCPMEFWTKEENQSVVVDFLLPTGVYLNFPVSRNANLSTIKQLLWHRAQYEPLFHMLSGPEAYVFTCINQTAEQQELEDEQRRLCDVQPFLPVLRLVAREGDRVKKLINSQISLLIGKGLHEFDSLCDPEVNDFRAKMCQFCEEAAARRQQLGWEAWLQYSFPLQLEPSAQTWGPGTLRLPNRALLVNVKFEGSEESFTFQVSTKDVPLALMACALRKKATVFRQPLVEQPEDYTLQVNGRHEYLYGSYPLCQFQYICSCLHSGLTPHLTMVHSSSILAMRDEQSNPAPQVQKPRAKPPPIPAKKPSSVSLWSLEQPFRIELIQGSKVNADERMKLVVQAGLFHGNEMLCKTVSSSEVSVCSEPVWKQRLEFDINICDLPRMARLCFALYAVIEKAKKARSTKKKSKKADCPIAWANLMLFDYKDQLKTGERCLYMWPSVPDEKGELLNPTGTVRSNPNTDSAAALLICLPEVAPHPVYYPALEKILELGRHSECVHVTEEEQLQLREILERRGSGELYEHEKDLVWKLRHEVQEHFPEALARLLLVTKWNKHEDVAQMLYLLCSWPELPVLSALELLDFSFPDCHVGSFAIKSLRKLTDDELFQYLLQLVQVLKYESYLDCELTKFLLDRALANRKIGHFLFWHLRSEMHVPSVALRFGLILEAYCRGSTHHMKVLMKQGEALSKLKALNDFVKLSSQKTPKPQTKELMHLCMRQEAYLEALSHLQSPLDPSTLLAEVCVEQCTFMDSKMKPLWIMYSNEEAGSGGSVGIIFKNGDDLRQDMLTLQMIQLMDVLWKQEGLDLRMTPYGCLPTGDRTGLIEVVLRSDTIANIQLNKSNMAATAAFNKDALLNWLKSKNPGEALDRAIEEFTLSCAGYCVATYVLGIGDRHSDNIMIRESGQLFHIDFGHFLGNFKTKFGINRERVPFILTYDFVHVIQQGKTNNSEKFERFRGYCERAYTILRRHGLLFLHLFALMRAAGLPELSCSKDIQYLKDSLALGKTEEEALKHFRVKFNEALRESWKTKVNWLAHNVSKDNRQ
Procedure, shortened: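 ADP-Glo Plus luminescence assay in 50 µL of 10 mM Tris-HCl pH 7.5 with 25 µM ATP, 9.75 µM PIP2, 4 mM MgCl2, 50 mM NaCl, 0.05% Chaps, 1 mM DTT, 5% glycerol and 2% DMSO. Enzyme: PI3Kα and β at 60 ng/mL, δ at 45 ng/mL. Ten-point 3-fold dilutions from 1 µM. Incubation at room temperature for 1 h (α, β) or 2 h (δ). IC50 by nonlinear regression.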

[2] = Toxicity in BALB/c mouse xenografted with human MDA-MB-468 cells assessed as mortality at 50 mg/kg, ip administered every 2 days for 34 days; assay type: organism-based; details: in vivo
Procedure, shortened: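 Nude mice bearing subcutaneous right-flank MDA-MB-468 tumours (2 × 10^6 exponential-phase cells implanted). Randomised at about 100 mm³ tumour volume; 6 mice per group. Dosed ip every 2 days for 34 days. Vehicle controls received PBS with 5% DMSO. Body weight and tumour size recorded every 2 days; tumour volume calculated as ab²/2 from caliper diameters.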

HCC1937 = test: Potency index, ratio of BKM120 IC50 to test compound IC50 for antiproliferative activity against human HCC1937 cells; assay type: functional
MDA-MB-468 [3] = test: Induction of apoptosis in human MDA-MB-468 cells xenografted in BALB/c mouse assessed as increase in cleaved PARP expression at 50 mg/kg, ip administered every 2 days for 34 days measured post last dose by Western blot analysis; assay type: functional, organism-based
[4] = biological target: Phosphatidylinositol 4,5-bisphosphate 3-kinase catalytic subunit beta isoform (Homo sapiens, UniProt P42338); test: Inhibition of PI3Kbeta (unknown origin) using PIP2 as substrate measured after 1 hr by ADP-glo plus luminescence assay
Chain of Phosphatidylinositol 4,5-bisphosphate 3-kinase catalytic subunit beta isoform (P42338 whole entry, canonical isoform): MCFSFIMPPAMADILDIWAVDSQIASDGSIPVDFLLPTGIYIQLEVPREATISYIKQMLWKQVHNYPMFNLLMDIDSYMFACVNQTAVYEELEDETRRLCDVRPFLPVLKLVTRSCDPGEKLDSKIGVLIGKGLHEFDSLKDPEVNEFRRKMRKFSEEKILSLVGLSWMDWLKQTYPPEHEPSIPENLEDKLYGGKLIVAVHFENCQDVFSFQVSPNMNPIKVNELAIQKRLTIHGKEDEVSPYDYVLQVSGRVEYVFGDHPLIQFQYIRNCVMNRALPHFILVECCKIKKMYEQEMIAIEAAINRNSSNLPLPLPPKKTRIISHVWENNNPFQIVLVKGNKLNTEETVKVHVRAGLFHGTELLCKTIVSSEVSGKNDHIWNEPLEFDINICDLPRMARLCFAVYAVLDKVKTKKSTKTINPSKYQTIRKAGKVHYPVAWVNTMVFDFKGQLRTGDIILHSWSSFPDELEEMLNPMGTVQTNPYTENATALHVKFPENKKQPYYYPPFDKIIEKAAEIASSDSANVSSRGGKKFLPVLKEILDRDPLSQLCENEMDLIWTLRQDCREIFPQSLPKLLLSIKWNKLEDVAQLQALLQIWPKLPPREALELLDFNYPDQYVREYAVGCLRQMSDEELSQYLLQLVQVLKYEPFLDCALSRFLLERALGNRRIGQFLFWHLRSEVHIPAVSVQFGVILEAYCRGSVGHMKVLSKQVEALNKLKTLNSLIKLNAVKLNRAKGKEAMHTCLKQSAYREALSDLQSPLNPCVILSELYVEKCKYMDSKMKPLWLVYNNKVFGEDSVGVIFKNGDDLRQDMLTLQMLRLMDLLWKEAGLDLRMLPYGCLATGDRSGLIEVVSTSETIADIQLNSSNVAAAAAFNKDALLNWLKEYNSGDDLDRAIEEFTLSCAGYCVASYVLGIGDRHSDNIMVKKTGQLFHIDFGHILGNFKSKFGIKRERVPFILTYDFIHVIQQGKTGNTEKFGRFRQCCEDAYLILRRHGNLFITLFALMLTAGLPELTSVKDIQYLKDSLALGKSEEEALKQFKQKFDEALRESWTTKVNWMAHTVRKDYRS

MDA-MB-468 [5] = test: Inhibition of PI3K in human MDA-MB-468 cells assessed as reduction in AKT phosphorylation at S473 residue at 1 uM measured after 6 to 72 hrs by Western blot analysis; assay type: cell-based
Procedure, shortened: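 MDA-MB-468 cells seeded overnight, then exposed for 6 h; control medium contained 1‰ DMSO. Lysates run on 8–12% SDS-PAGE and transferred to PVDF. Blots blocked in 5% BSA/TBST and probed for pAKT-Ser473/total AKT or pS6-Ser240/total S6, with β-actin as loading control. HRP secondary with ECL detection; bands quantified by densitometry. Three independent experiments.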

Mus musculus = test: In vivo inhibition of PI3K in BALB/c mouse xenografted with human MDA-MB-468 cells assessed as reduction in pS6 phosphorylation at S240 residue at 50 mg/kg, ip administered every 2 days for 34 days measured post-last dose by Western blot analysis; assay type: functional, organism-based
MDA-MB-468 [6] = test: Inhibition of PI3K in human MDA-MB-468 cells assessed as reduction in RAD51 foci formation at 1 uM measured after 72 hrs in presence of PARP inhibitor olaparib by DAPI staining based immunofluorescence microscopic analysis; assay type: cell-based
Procedure, shortened: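 RAD51 foci in MDA-MB-468 cells on coverslips after 72 h drug exposure. Cells fixed (3% formaldehyde), permeabilized (0.1% Triton X-100), blocked in 10% FBS/PBS, incubated overnight at 4 °C with rabbit anti-RAD51 polyclonal, then secondary antibody plus DAPI. Foci and percent positive cells (>5 foci per cell) counted from about 200 cells. Mean ± SD of three independent experiments.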

SW-620 = test: cells; details: Homo sapiens, SW-620, 168 h, read-out: pIC50 (converted)
CAKI-1 = test: cells; details: Homo sapiens, CAKI-1, 168 h, read-out: pIC50 (converted)
MDA-MB-468 [7] = test: Induction of apoptosis in human MDA-MB-468 cells assessed as viable cells at 1 uM measured after 72 hrs in presence of PARP inhibitor olaparib by Annexin V-FITC/propidium iodide staining based flow cytometry (reference value: 95.2%); assay type: functional; details: MDA-MB-468, 72 h, read-out: Activity
BXPC-3 = test: cells; details: Homo sapiens, BXPC-3, 168 h, read-out: pIC50 (converted)
MDA-MB-231 = test: cells; details: Homo sapiens, MDA-MB-231, 168 h, read-out: pIC50 (converted)
HCT-116 = test: cells; details: Homo sapiens, HCT-116, 168 h, read-out: pIC50 (converted)
MDA-MB-468 [8] = test: Induction of apoptosis in human MDA-MB-468 cells assessed as early apoptotic cells at 1 uM measured after 72 hrs in presence of PARP inhibitor olaparib by Annexin V-FITC/propidium iodide staining based flow cytometry (reference value: 3.88%); assay type: functional

Compound | IC50 [1] [nM] | Activity [2] | Ratio IC50 (HCC1937) | Activity (MDA-MB-468 [3]) | IC50 [4] [nM] | inhibition (MDA-MB-468 [5]) | inhibition (Mus musculus) | inhibition (MDA-MB-468 [6]) | IC50 (SW-620) [nM] | IC50 (CAKI-1) [nM] | viability at 1 µM (MDA-MB-468 [7]) [%] | IC50 (BXPC-3) [nM] | IC50 (MDA-MB-231) [nM] | IC50 (HCT-116) [nM] | Activity (MDA-MB-468 [8]) [%]
Nc1cc(C(F)(F)F)c(-c2nc3c(c(N4CCOCC4)n2)CCN(C(=O)c2cc(Cc4n[nH]c(=O)c5ccccc45)ccc2F)C3)cn1 | 7.41 | Non-Toxic | >=4 | Active | 288 | Active | Active |  |  |  |  |  |  |  | 
Nc1cc(C(F)(F)F)c(-c2cc(N3CCOCC3)nc(N3CCOCC3)n2)cn1 [BUPARLISIB] |  |  |  |  |  |  |  | Active | 3240 | 1860 | 81.5 | 2450 | 1580 | 1230 | 9.21
